Reference: ChEMBL document CHEMBL1148329, “Synthesis and structure-activity studies on N-[5-(1H-imidazol-4-yl)-5,6,7,8-tetrahydro-1-naphthalenyl]methanesulfonamide, an imidazole-containing alpha(1A)-adrenoceptor agonist” (J Med Chem, 2004)

Assays:
[1] = biological target: T1, Alpha-1B adrenergic receptor (Mesocricetus auratus, UniProt P18841); assay: In vitro binding affinity towards alpha-1B adrenergic receptor of hamster clone in radioligand binding assay; type: single protein
T1 sequence (P18841 whole entry): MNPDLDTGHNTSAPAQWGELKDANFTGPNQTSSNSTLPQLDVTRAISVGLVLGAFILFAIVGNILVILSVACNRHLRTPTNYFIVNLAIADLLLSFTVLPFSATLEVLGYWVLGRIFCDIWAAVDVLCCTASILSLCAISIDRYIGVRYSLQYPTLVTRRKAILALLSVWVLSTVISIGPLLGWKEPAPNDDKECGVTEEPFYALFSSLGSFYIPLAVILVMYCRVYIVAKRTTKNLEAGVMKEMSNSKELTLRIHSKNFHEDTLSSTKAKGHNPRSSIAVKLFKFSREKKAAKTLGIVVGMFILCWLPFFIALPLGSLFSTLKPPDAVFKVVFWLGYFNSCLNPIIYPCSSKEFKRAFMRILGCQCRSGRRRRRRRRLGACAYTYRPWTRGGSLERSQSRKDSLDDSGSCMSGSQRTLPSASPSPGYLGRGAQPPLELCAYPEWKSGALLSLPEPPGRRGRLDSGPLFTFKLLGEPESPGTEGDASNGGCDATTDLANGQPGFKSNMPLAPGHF
Summary of the method: (§1)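 Radioligand binding at α1 subtypes: α1A from rat submaxillary gland, α1B hamster clone, α1D rat clone. Run essentially per an earlier method.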

[2] = biological target: T2, Alpha-1D adrenergic receptor (Rattus norvegicus, UniProt P23944); assay: In vitro binding affinity towards alpha-1D adrenergic receptor of rat clone in radioligand binding assay; summary of the method: as §1
T2 sequence (P23944 whole entry): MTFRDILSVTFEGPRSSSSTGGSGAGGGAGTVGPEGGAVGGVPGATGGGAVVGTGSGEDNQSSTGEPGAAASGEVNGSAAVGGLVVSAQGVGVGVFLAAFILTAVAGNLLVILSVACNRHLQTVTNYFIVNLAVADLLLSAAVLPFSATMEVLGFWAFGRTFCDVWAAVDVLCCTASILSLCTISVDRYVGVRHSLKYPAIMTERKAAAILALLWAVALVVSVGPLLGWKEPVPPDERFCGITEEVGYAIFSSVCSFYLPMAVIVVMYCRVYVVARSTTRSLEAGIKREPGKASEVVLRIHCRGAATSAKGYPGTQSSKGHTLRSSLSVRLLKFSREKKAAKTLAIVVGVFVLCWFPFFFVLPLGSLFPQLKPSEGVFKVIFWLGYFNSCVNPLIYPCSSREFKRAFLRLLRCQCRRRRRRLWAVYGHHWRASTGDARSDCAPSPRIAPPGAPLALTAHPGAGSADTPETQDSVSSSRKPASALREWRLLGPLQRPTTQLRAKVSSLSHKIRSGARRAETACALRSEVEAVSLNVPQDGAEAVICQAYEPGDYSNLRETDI

Rattus norvegicus = species: Rattus norvegicus; assay: Relative affinities for alpha2B and alpha1A receptors
[3] = biological target: T3, Alpha-2A adrenergic receptor (Homo sapiens, UniProt P08913); assay: In vitro binding affinity towards alpha-2A adrenergic receptor of human clone in radioligand binding assay
T3 sequence (P08913 whole entry): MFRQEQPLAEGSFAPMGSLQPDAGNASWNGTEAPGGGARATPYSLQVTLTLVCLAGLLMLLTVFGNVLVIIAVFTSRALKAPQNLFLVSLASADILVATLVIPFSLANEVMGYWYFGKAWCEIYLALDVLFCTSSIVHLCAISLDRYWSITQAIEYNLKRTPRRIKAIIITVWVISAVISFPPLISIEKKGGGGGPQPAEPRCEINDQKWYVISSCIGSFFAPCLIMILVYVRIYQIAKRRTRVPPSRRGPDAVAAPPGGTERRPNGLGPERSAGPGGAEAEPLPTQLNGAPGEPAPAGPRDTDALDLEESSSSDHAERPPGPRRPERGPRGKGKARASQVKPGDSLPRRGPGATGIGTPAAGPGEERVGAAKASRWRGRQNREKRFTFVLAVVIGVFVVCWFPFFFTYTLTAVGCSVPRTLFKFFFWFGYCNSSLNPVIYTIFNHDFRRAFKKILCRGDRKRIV

[4] = biological target: Alpha adrenergic receptor 1A and 1D (Rattus norvegicus) (UniProt P23944+P43140); assay: Selectivity is ratio of pKi (binding affinity) of Alpha-1D to that of alpha1A; type: protein assay
[5] = biological target: T4, Alpha-1A adrenergic receptor (Bos taurus, UniProt P18130); assay: In vitro binding affinity towards alpha-1A adrenergic receptor of bovine clone in radioligand binding assay
T4 sequence (P18130 whole entry): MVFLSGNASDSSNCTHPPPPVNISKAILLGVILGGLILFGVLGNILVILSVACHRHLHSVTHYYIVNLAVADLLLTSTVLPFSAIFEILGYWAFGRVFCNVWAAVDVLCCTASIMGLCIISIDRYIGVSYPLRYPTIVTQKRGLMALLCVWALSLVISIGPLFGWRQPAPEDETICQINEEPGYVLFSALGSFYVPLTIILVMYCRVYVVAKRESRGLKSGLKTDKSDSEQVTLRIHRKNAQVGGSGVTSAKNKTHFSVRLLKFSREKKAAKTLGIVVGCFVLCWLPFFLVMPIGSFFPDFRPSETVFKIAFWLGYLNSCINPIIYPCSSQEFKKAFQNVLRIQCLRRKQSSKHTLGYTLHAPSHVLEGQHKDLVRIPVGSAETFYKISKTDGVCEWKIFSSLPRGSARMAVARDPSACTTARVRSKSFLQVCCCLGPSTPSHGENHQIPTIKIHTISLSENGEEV

[6] = biological target: Alpha adrenergic receptor 1A and 1B (Rattus norvegicus) (UniProt P15823+P43140); assay: Selectivity is ratio of pKi (binding affinity) of alpha-1B receptor to that of alpha-1A receptor.; type: protein assay
Chain of Alpha adrenergic receptor 1A and 1B (Rattus norvegicus) (P15823 whole entry, looked up): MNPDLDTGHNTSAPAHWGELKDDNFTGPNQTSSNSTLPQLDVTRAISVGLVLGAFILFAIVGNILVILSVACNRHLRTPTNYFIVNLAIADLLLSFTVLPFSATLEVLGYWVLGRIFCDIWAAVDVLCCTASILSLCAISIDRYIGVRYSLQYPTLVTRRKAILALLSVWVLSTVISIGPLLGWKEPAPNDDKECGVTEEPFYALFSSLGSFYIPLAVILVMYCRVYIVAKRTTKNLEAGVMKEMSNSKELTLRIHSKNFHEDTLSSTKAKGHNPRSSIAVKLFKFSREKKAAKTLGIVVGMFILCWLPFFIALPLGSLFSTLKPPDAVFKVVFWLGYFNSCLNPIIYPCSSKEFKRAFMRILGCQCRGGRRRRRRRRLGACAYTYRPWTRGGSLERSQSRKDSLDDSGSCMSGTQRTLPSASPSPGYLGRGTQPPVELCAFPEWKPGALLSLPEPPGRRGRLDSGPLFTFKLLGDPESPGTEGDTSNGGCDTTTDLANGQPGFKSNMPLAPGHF
Chain of Alpha adrenergic receptor 1A and 1B (Rattus norvegicus) (P43140 whole entry, looked up): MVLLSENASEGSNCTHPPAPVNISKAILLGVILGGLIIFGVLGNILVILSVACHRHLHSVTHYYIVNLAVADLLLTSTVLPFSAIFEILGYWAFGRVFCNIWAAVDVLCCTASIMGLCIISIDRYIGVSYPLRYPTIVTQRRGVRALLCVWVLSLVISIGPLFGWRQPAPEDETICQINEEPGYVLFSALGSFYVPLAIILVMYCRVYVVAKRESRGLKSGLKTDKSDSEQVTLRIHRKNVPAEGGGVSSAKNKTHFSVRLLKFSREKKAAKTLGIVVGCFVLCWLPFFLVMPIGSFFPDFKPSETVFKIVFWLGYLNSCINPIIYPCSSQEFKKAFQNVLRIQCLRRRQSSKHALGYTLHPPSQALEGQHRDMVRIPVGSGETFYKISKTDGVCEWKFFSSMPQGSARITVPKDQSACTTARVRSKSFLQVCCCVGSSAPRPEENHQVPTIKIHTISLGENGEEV

[7] = biological target: T5, Alpha-2B adrenergic receptor (Rattus norvegicus, UniProt P19328); assay: In vitro binding affinity towards alpha-2B adrenergic receptor of rat neonatal lung in radioligand binding assay
T5 sequence (P19328 whole entry): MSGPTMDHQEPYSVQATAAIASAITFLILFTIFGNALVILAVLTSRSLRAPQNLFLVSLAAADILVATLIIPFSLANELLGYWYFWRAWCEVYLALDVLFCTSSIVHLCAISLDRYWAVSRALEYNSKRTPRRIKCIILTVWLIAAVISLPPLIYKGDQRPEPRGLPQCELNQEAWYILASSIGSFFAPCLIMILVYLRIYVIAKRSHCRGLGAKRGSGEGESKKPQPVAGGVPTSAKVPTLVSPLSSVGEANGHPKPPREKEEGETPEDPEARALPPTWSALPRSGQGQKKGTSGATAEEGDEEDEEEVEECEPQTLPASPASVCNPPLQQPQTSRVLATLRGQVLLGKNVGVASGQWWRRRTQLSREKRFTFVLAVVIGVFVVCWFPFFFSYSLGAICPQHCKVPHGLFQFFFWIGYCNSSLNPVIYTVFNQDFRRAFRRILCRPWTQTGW

[8] = Relative affinities for alpha-2a and alpha-1A receptors
[9] = biological target: T6, Alpha-1A adrenergic receptor (Oryctolagus cuniculus) (UniProt O02824); assay: Efficacy relative to phenylephrine (PE) to constrict tissue containing the alpha-1A adrenergic receptor in rabbit urethra; type: functional, tissue-based
T6 sequence (whole entry): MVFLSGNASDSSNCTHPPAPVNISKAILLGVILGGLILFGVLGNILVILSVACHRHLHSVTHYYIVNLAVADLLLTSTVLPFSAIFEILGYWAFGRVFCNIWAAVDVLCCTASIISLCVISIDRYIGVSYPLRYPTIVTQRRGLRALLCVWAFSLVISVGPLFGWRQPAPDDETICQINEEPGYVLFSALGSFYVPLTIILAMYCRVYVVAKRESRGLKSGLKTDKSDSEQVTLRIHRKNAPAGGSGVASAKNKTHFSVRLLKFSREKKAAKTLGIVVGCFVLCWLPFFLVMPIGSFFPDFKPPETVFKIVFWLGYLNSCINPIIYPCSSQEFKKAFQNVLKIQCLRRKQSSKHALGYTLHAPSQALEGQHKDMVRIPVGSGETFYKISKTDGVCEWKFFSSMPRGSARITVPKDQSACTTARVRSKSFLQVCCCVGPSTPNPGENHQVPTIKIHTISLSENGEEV
Summary of the method: (§2)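 α1-agonist dose–response curves in isolated tissue: rabbit urethra (α1A), rat spleen (α1B), rat aorta (α1D). Agonist potency and efficacy read from the concentration–response curves.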

[10] = biological target: T6, Alpha-1A adrenergic receptor (Oryctolagus cuniculus); assay: Functional agonism of the compounds to constrict tissue containing the alpha-1A adrenergic receptor in rabbit urethra; type: tissue-based; summary of the method: as §2
[11] = Selectivity is ratio of efficacy of alpha-2A to that of alpha1A adrenoceptor; type: functional
Canis familiaris [12] = assay: Uroselectivity was determined by measuring effective dose required for 20 mmHg increase of mean arterial pressure (MAP) in vivo in dog; type: functional, Canis lupus familiaris, Artery
Summary of the method: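 Dog model recording intraurethral pressure (IUP) and mean arterial pressure (MAP) simultaneously. Increasing iv doses given, maximal effect of each dose taken. Doses giving a 5 mmHg rise in IUP (ED Δ5) or 20 mmHg rise in MAP (ED Δ20) were calculated, in nmol/kg ± SEM, n ≥ 4 (2 or 3 where footnoted).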

Canis familiaris [13] = species: Canis familiaris; assay: Ratio of MAP ED delta20 to that of IUP ED delta5
[14] = biological target: T7, Alpha-2A adrenergic receptor (Rattus norvegicus) (UniProt P22909); assay: Functional agonism to constrict tissue containing alpha-2A adrenergic receptor in rat prostatic vas deferens; type: tissue-based
T7 sequence (whole entry): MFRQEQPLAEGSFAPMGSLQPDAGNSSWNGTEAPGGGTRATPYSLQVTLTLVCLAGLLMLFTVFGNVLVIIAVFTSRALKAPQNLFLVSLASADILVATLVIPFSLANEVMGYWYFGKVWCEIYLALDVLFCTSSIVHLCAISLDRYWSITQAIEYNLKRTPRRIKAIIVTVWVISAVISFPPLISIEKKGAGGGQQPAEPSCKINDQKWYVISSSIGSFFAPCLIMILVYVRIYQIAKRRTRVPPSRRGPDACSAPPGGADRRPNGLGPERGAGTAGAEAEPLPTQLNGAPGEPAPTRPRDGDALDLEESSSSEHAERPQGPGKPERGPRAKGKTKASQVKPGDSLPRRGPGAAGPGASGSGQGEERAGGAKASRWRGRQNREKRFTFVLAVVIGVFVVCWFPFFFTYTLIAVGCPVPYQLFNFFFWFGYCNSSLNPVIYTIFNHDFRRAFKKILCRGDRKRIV

[15] = biological target: T7, Alpha-2A adrenergic receptor (Rattus norvegicus); assay: Efficacy relative to clonidine to constrict tissue containing the alpha-2A adrenergic receptor in rat prostatic vas deferens

Structure (SMILES)	Ki [1] [µM]	Ki [2] [µM]	Selectivity (Rattus norvegicus)	Ki [3] [µM]	Selectivity [4]	Ki [5] [µM]	Selectivity [6]	Ki [7] [µM]	Selectivity [8]	Efficacy [9] [%]	pD2 [10]	Selectivity [11]	ED delta20 (Canis familiaris [12]) [nM/kg]	Ratio (Canis familiaris [13])	pD2 [14]	Efficacy [15] [%]
Oc1cccc2c1CCCC2c1c[nH]cn1 (stereo unspecified)	0.145	0.0309	0.1	0.00871	1	0.115	3	0.0038	0.2	–	–	–	–	–	–	–
CCS(=O)(=O)Nc1ccc2c(c1)C(c1c[nH]cn1)CCC2 (stereo unspecified)	1.35	0.339	0.02	0.0229	0.2	2.04	1	0.0224	0.02	–	–	–	–	–	–	–
CN(C)S(=O)(=O)Nc1cccc2c1CCCC2c1c[nH]cn1 (stereo unspecified)	> 10	–	–	–	3	0.977	20	–	–	–	–	–	–	–	–	–
CCS(=O)(=O)Nc1cccc2c1CCCC2c1c[nH]cn1 (single isomer, unassigned; (+))	1.32	–	40	0.132	20	–	30	1.7	3	71	6.77	7	34	3.3	5.95	66
